One may read the inhibition as the change of the read-out against control, counted positive when it falls. As a reminder, the IC50 is the concentration that inhibits the measured activity by half.

These results are taken from ChEMBL document CHEMBL1155362, “Synthesis, characterization and derivatization of some novel types of mono- and bis-imidazolidineiminothiones and imidazolidineiminodithiones with antitumor, antiviral, antibacterial and antifungal activities--part I” (Eur J Med Chem, 2009).

A short description of test [1]: Antitumor activity against mouse EAC cells assessed as inhibition of cell viability at 100 ug/ml after 2 hrs by trypan blue exclusion assay. Format: functional. The settings on record: Ehrlich. A digest of the protocol:
(§1)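 EAC cells aspirated from ascitic fluid of inoculated mice and diluted in saline; 0.1 mL cell suspension, 0.8 mL RPMI 1640 and 0.1 mL compound (25, 50 or 100) incubated 2 h at 37 °C; non-viable cells counted by trypan blue exclusion; % non-viable = dead/total × 100.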

Test [2] is described as follows: Antitumor activity against mouse EAC cells assessed as inhibition of cell viability at 50 ug/ml after 2 hrs by trypan blue exclusion assay. Format: functional. The following applies: Ehrlich. In outline:
as §1

Test [3] in a line: Antitumor activity against mouse EAC cells assessed as inhibition of cell viability at 25 ug/ml after 2 hrs by trypan blue exclusion assay. Format: functional. The following applies: Ehrlich. A digest of the protocol:
as §1

Test [4] concerns HepG2. The test can be described thus: Cytotoxicity against human HepG2 cells assessed as surviving fraction after 48 hrs by SRB assay. Format: functional, cell-based. The settings on record: Homo sapiens, HepG2, 48 h; read-out: IC50. In outline: (§2)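 Cells seeded at 10⁴ cells/well and left 24 h to attach, then exposed to […] in triplicate wells per dose. Incubation 48 h, 37 °C, 5% CO₂. Cells fixed and stained with sulforhodamine B, excess dye removed with acetic acid, bound dye taken up in Tris EDTA and read on an ELISA reader. Surviving fraction plotted against concentration.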

In test [5] the test system is MCF7. The test can be described thus: Cytotoxicity against human MCF7 cells assessed as surviving fraction after 48 hrs by SRB assay. Format: functional, cell-based. A digest of the protocol: as §2
On the technique in general: The SRB assay estimates cell density from bound dye.

The test system of test [6] is HeLa. Put plainly: Cytotoxicity against human HeLa cells assessed as surviving fraction after 48 hrs by SRB assay. Format: functional, cell-based. In outline: as §2
Test [7] relates to HCT-116. Put plainly: Cytotoxicity against human HCT116 cells assessed as surviving fraction after 48 hrs by SRB assay. Format: functional, cell-based. A digest of the protocol: as §2
For test [8], the system named is Bacillus subtilis. The test can be described thus: Antibacterial activity against Bacillus subtilis NCIB 3610 at 5 mg/ml by agar disk diffusion assay. Format: functional. The settings on record: for zone of inhibition at 5000 µg/mL: Bacillus subtilis, NCIB 3610, read-out: DIZ. (In agar diffusion tests the substance spreads into inoculated agar from a disc or well.)

Test [9] has as its system Pseudomonas aeruginosa. Put plainly: Antibacterial activity against Pseudomonas aeruginosa NCIB 9016 at 1 mg/ml by agar disk diffusion assay. Format: functional.
Test [10] concerns Pseudomonas aeruginosa. The test can be described thus: Antibacterial activity against Pseudomonas aeruginosa NCIB 9016 at 2.5 mg/ml by agar disk diffusion assay. Format: functional. The settings on record: for zone of inhibition at 2500 µg/mL: Pseudomonas aeruginosa, NCIB 9016, read-out: DIZ.
Test [11] concerns Bacillus subtilis. The test can be described thus: Antibacterial activity against Bacillus subtilis NCIB 3610 at 1 mg/ml by agar disk diffusion assay. Format: functional. The following applies: for zone of inhibition at 1000 µg/mL: Bacillus subtilis, NCIB 3610, read-out: DIZ.
Test [12] concerns Bacillus subtilis. Put plainly: Antibacterial activity against Bacillus subtilis NCIB 3610 at 2.5 mg/ml by agar disk diffusion assay. The following applies: for zone of inhibition at 2500 µg/mL: Bacillus subtilis, NCIB 3610, read-out: DIZ. Format: functional.
Test [13] relates to U-251. The test can be described thus: Cytotoxicity against human U251 cells assessed as surviving fraction after 48 hrs by SRB assay. Format: functional, cell-based. A digest of the protocol: as §2
Test [14] has as its system Candida albicans. Put plainly: Antifungal activity against Candida albicans IMRU 3669 at 5 mg/ml by agar disk diffusion assay. Format: functional. The following applies: Candida albicans, IMRU 3669; read-out: DIZ. In outline:
(§3)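 Fungi maintained on Czapek's Dox agar; agar well diffusion with 1 cm wells and […] of each concentration (1, 2.5, 5 mg/mL) in DMF; inhibition zone diameter measured.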

Test [15] relates to Candida albicans. Put plainly: Antifungal activity against Candida albicans IMRU 3669 at 2.5 mg/ml by agar disk diffusion assay. Format: functional. The following applies: read-out: DIZ. A digest of the protocol:
as §3

Test [16] has as its system Pseudomonas aeruginosa. The test can be described thus: Antibacterial activity against Pseudomonas aeruginosa NCIB 9016 at 5 mg/ml by agar disk diffusion assay. Format: functional. The following applies: Pseudomonas aeruginosa, NCIB 9016; read-out: DIZ.
The subject of test [17] is Candida albicans. Put plainly: Antifungal activity against Candida albicans IMRU 3669 at 1 mg/ml by agar disk diffusion assay. Format: functional. The following applies: read-out: DIZ. In outline:
as §3

For test [18], the system named is Aspergillus niger. Put plainly: Antifungal activity against Aspergillus niger Ferm-BAM C-21 at 5 mg/ml by agar disk diffusion assay. The settings on record: read-out: DIZ. Format: functional. In outline: as §3
Where [19] appears, read: Homo sapiens, HeLa, 48 h, read-out: IC50.

Molecules are shown by their SMILES. Converted amounts (≈) assume the structure as drawn.

In the case of `NNc1nnc2c(n1)n(-c1ccc(Cl)cc1)c(=O)n2-c1ccc(Cl)cc1`, the inhibition at 100 µg/mL in test [1] worked out at 100%. Besides, the inhibition at 50 µg/mL in test [2] was 100%. For the same compound, the inhibition at 25 µg/mL in test [3] was 95%. The IC50 was 1.54 µg/mL (≈ 3.97 µM) in test [4], “Not Active” in test [5] (mcf7), “Not Active” in test [6] (hela) and “Not Active” in test [7] (hct-116).
With `CCN(CC)CC.N#CC(=S)Nc1ccc(Cl)c(Cl)c1`, the “diameter of the inhibition zone (DIZ)” value in test [8] was 17 mm; in test [9], 13 mm; in test [10], 16 mm; in test [11], 15 mm; in test [12] it was 16 mm.
As to `O=c1n(-c2ccc(Cl)cc2)c2nc3ccccc3nc2n1-c1ccc(Cl)c(Cl)c1`, in test [1], the inhibition at 100 µg/mL came out at 95%. Besides, the inhibition at 50 µg/mL in test [2] was 70%. Further, in test [3], the inhibition at 25 µg/mL came out at 30%. The IC50 entry in test [13] (u-251) was “Not Active”; in [4] it was 7.11 µg/mL (≈ 16.1 µM); in test [5] (mcf7), “Not Active”; in test [6] (setting [19]) it was 7.38 µg/mL (≈ 16.7 µM); in test [7] (hct-116), “Not Active”.
Take `N=C1C(=S)N(c2ccc(Cl)c(Cl)c2)C(=O)N1c1ccc(Oc2ccc(N3C(=N)C(=S)N(c4ccc(Cl)c(Cl)c4)C3=O)cc2)cc1`: the results for the zone of inhibition at 5000 µg/mL in [8], in [14] and in test [16] were 20 mm, 18 mm and 20 mm, respectively. The zone of inhibition at 2500 µg/mL in test [15] came out at 17 mm; in test [10] it was 18 mm; in test [12], 19 mm. Further, the zone of inhibition at 1000 µg/mL was 15 mm in [9] (Pseudomonas aeruginosa, NCIB 9016, read-out: DIZ) and 15 mm in test [11].
On to `CCOc1ccc(N2C(=O)N(c3c(CC)cc(Cc4cc(CC)c(N5C(=N)C(=S)N(c6ccc(OCC)cc6)C5=O)c(CC)c4)cc3CC)C(=N)C2=S)cc1`, for which the zone of inhibition at 5000 µg/mL in [8] was found to be 15 mm; in test [14], 15 mm; in [18], 13 mm; in [16] it was 15 mm. The zone of inhibition at 1000 µg/mL in test [17] was 12 mm; in [11], 13 mm. For the same compound, the zone of inhibition at 2500 µg/mL in [15] was found to be 14 mm; in test [10] it was 13 mm; in test [12] it was 14 mm. Also, the inhibition at 100 µg/mL in [1] amounted to 90%. Moreover, in [2], the inhibition at 50 µg/mL is 80%. In addition, the inhibition at 25 µg/mL in test [3] was 60%. Further, the IC50 in test [13] (Homo sapiens, U-251, 48 h, read-out: IC50) stood at 1.01 µg/mL (≈ 1.3 µM); in [4] it was 5.44 µg/mL (≈ 7.02 µM); in [5] (Homo sapiens, MCF7, 48 h, read-out: IC50), 2.15 µg/mL (≈ 2.77 µM); in [6] (setting [19]), 2.42 µg/mL (≈ 3.12 µM); in test [7] (Homo sapiens, HCT-116, 48 h, read-out: IC50), 4.36 µg/mL (≈ 5.63 µM).
In the case of `N#CC(=S)Nc1ccc(Cl)c(Cl)c1`, the zone of inhibition at 5000 µg/mL in test [16] was 19 mm.
Turning to `Cc1ccc(-n2c(=O)n(-c3ccc(Cl)cc3)c3nc4cc(C)ccc4nc32)cc1`, the inhibition at 100 µg/mL in [1] amounted to 90%. Also, the inhibition at 50 µg/mL in test [2] turned out to be 60%. For the same compound, the inhibition at 25 µg/mL in test [3] stood at 35%. The half-inhibitory concentration (IC50) entry is “Not Active” in test [13] (u-251); 4.43 µg/mL (≈ 11.1 µM) in test [4]; “Not Active” in [5] (mcf7); 8.32 µg/mL (≈ 20.8 µM) in test [6] (setting [19]); “Not Active” in test [7] (hct-116).
